M5 PAM: potentiates acetylcholine response at human M5 receptor; P08912; 360,000 tested, 0.3% active; activation, % at 3 µM; CHO-K1 hM5, Fluo-8 calcium, ACh EC20 PAM; 0% = ACh EC20, 100% = ACh EC100;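 active = activation above the run cutoff, the mean activation of all test compounds plus 3 SD, cut at about 18% in these data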
Target sequence (P08912 whole entry, looked up): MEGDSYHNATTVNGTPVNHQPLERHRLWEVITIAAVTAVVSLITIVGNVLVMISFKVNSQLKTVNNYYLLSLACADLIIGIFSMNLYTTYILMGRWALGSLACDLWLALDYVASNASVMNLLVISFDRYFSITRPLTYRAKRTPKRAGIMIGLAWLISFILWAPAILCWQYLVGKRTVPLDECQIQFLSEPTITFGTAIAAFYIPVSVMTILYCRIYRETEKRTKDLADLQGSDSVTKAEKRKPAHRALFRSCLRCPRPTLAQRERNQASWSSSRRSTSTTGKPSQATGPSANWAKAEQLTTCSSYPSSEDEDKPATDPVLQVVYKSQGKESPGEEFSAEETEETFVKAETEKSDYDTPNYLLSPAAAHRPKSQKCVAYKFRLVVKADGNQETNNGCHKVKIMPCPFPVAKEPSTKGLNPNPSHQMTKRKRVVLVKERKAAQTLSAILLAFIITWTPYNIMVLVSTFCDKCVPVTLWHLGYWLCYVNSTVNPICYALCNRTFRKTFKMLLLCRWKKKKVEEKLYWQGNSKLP
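Assay system: CHO-K1 hM5 cells / Incubation: Fluo-8 loading 80 min at 37 °C plus 30 min room temperature / Technique: Fluo-8 calcium dye fluorescence, kinetic read / Repeats: single replicate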
M5 ag: agonists of human muscarinic M5 receptor (CHRM5). CHO-K1 hM5 cells, Fluo-8 calcium fluorescence; 0% DMSO wells, 100% maximal acetylcholine response. activation, % at 3 µM. 360,000 tested, 0.19% active;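 active = activation above the run's mean over test compounds plus 3 SD, cut at about 23% in these data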;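 also: signal is peak over basal fluorescence ratio across the kinetic read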
CHRM4 agonist: CHRM4 agonism in calcium assay; 360,000 tested, 0.14% active; CHO-K1 hM4/Gqi5, Fluo-8 calcium fluorescence; vehicle 0%, full acetylcholine response 100%; AID 624127; activation, % at 3 µM;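 active = activation above the run mean over all test wells plus 3 SD, cut at about 32% in these data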;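 also: peak over basal fluorescence ratio per well then scaled between controls; 0% = DMSO wells and 100% = acetylcholine at EC100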
CHRM5 antagonist: blocks acetylcholine activation of human M5 receptor; inhibition, % at 3 µM; 360,000 tested, 0.59% active; P08912; CHO-hM5 cells, Fluo-8 calcium fluorescence, ACh EC80;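 active = inhibition above a per-plate cutoff, the mean of that plate's test compounds plus 3 SD, cut at about 27% in these data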;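 also: 0% = acetylcholine EC80 with DMSO and 100% = DMSO without agonist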
CHRM4 PAM: positive allosteric modulators of human muscarinic M4 receptor | P08173 | CHO-K1 hM4/Gqi5, Fluo-8 calcium fluorescence, ACh EC20; 0% = ACh EC20, 100% = maximal ACh | activation, % at 3 µM | 360,000 tested, 0.4% active;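 active = activation above its plate's cutoff, the mean activation of sample wells plus 3 SD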
CHRM4 antagonist: antagonists of human muscarinic M4 receptor (CHRM4) | P08173 | CHO-hM4 cells, ACh EC80, Fluo-8 calcium fluorescence | inhibition, % at 3 µM | 360,000 tested, 0.73% active;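 active = inhibition above its plate's cutoff, the mean inhibition of sample wells plus 3 SD, cut at about 27% in these data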;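 also: 0% = acetylcholine EC80 with DMSO and 100% = DMSO without agonist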
* = called active by the depositor. A selection: hits, their analogues and other compounds. The true share with any hit is near 1.8%.

SMILES | M5 PAM | M5 ag | CHRM4 agonist | CHRM5 antagonist | CHRM4 PAM | CHRM4 antagonist
CC1CCCN(S(=O)(=O)c2ccc(Cl)s2)C1 (configuration not stated) | 19* | -5 | -1 | 6 | 1 | -22
Cc1cccc(C)c1NC(=O)C(c1ccccc1)N1CCC(Cc2ccccc2)CC1 (configuration not stated) | -1 | -1 | -1 | 8 | -3 | -2
COc1ccc(C2=Nc3ccccc3N(C(=O)c3ccc4ncccc4c3)C2C(=O)NC(C)(C)C)cc1 (configuration not stated) | 4 | -1 | 3 | -5 | 0 | 0
Cc1cscc1-c1nc(NCC2CC2)nc2ccsc12 | -2 | -3 | -2 | 0 | 1 | -4
CN1C(=O)[C@H]2[C@@H](c3ccc(C(F)(F)F)cc3)N[C@]3(CCCN(CC4CCCCC4)C3=O)[C@H]2C1=O | 5 | -1 | 1 | 1 | 5 | 0
CCN(CC)CCCn1c(C)cc2c(c1=O)C(c1cc(OC)c(OC)cc1OC)C(C#N)=C(N)O2 (configuration not stated) | -3 | -6 | 1 | 0 | -13 | 30*
O=C(NCc1ccccn1)/C(=C/c1ccco1)NC(=O)c1ccccc1 | 0 | 0 | 5 | -4 | 21* | -14
Cc1ccc(O)c(C(=O)c2cc(C#N)c(=O)n(-c3nccs3)c2)c1 | -17 | 34* | 57* | 32* | -18 | 26
CC(C)C(O)(CC#CCN1CCCC1)c1ccccc1 (configuration not stated) | -35 | -18 | 1 | 42* | -26 | 49*
CCCCNC(=O)c1ccc(SCC(=O)N(CC)CC)c([N+](=O)[O-])c1 | 19* | 6 | 1 | -12 | 4 | -13
CN1\C(=C/C=C/C=C/C=[N+](C)C)C(C)(C)c2ccccc21 | -9 | 38* | 8 | 9 | -14 | 21
COc1ccc(NC(=O)CSc2nc(O)cc(=O)n2-c2ccccc2)cc1 | 16 | 0 | 1 | -15 | 12 | -9
COc1ccc(NC(=S)N(CCCN2CCCCC2)Cc2cccs2)cc1 | -18 | -7 | 3 | 12 | -38 | 40*
CCOc1ccc(NS(=O)(=O)c2cc(OCC(N)=O)c(C)cc2Cl)cc1 | 7 | 4 | 2 | 6 | 27* | 4
COc1ccc(C(=O)Nc2c(N)nc(SCC(=O)Nc3ccc(NC(C)=O)cc3)[nH]c2=O)cc1 | -8 | -2 | 1 | 8 | 8 | -6
Cc1ccc(-n2nc(C)cc2NC(=O)CC#N)cc1 | 3 | -1 | 0 | 4 | -3 | 2
O=c1[nH]c(C2CCN(S(=O)(=O)c3ccc(S(=O)(=O)NC4CC4)cc3)CC2)nc2c1nnn2Cc1ccccc1 | 3 | -4 | 2 | 7 | -21 | 63*
CCC(c1ccccc1)c1noc(CCN(CC)CC)n1 (configuration not stated) | -19 | -3 | 1 | 59* | -14 | 59*
CCCCCCN1C2=NCCN2c2ccccc21 | 1 | -5 | 3 | 0 | -22 | 29*
Nc1ccn([C@@H]2O[C@H](C(=O)N(CCC3=CCCCC3)CC3CC3)[C@@H](O)[C@H]2O)c(=O)n1 | 2 | 0 | 0 | -1 | -2 | -3
Cc1ccc(NC(=O)[C@H](C)NC(=O)C2CCN(C(=O)[C@@H](NC(=O)OC(C)(C)C)C(C)C)CC2)cc1 | 0 | -5 | -1 | -2 | 17* | -1
Cc1ccc(NC(=O)N2CCc3ccccc3C2)c(C)c1 | 6 | -6 | 2 | 3 | 19* | -10
Cc1c(C(c2cc3c(cc2Br)OCO3)c2c(C)n(C)n(-c3ccccc3)c2=O)c(=O)n(-c2ccccc2)n1C | 0 | -3 | -1 | -5 | -28 | 44*
OC(CC#CCN1CCCCC1)(c1ccccc1)c1ccccc1 | -30 | -19 | 2 | 26 | -18 | 44*
CNC(=O)c1ccc2cc(OC)c(OC)cc2c1 | 1 | 1 | 1 | 1 | 2 | -9
SMILES | M5 PAM | M5 ag | CHRM4 agonist | CHRM5 antagonist | CHRM4 PAM | CHRM4 antagonist
O=S(=O)(/C(=C\c1ccc(C(F)(F)F)cc1)c1nc2ccccc2[nH]1)c1ccccc1 | 8 | 5 | 3 | 13 | -7 | 44*
COc1ccc(N2CCN(C(=O)CN3CCN(C(c4ccccc4)c4ccccc4)CC3)CC2)cc1 | -13 | -9 | 0 | 4 | -15 | 28*
Cc1ccc(C)c(NC(=O)C(c2ccccc2)N2CCN(CC(=O)N3CCOCC3)CC2)c1 (configuration not stated) | -1 | 0 | 4 | 5 | -1 | -4
CC1(C)CC(=O)C=C(c2ccc(-c3cccc4c3sc3ccccc34)cc2)C1=O | 0 | 0 | 1 | -7 | -1 | -2
Cn1cc([C@]2(O)C(=O)Nc3ccc(Br)cc32)c2ccccc21 | 3 | 3 | 12 | 6 | 5 | 0
CCNS(=O)(=O)c1ccc(CCC(=O)Nc2cc(Cl)ccc2Oc2ccccc2)cc1 | -24 | 0 | 24 | 17 | -12 | 28*
COC(=O)[C@@]12C[C@@H](CC(=O)NCCc3ccccc3OC)C(=O)N(Cc3cccc4ccccc34)C1=CCC(C)(C)C2 | 8 | 0 | 1 | -4 | 8 | -4
O=C(Cc1ccc(F)cc1)Nc1ccc(Cl)cn1 | 49* | 0 | 5 | 30* | 15* | 17
O=C(NC(c1ccc(-c2ccccc2)cc1)c1cnccn1)C1CCN(CCCOc2ccccc2)CC1 (configuration not stated) | -6 | 7 | 36* | 4 | -14 | 4
COCCCN1C(=O)C(CC(=O)NCC2CCCCC2)CC(C(=O)N(C)C)=C1C (configuration not stated) | -2 | 4 | 1 | 0 | -2 | -7
CCc1nc2c(OCCC3CCCCC3)cccn2c1N(C=O)Cc1ccccc1 | -4 | -2 | 0 | 3 | 1 | -1
CC[N+](C)(CC)CCC/C(=N/O)C(O)(c1ccccc1)c1ccccc1 | -22 | -18 | 0 | 14 | -14 | 33*
CC1CCCN(c2ccc(C(=O)OCC(=O)N3c4ccccc4Sc4ccccc43)cc2[N+](=O)[O-])C1 (configuration not stated) | -18 | -5 | -1 | 6 | -32 | 30*
Cc1cc(C)[n+](-c2ccc(C(C)C)cc2)c2[nH]c(=O)[nH]c(=O)c12 | -9 | -7 | 0 | -1 | -33 | 41*
COc1cccc(C(=O)N2CCC[C@H]2C(=O)N2CCC[C@H]2C(=O)NCc2ccccn2)c1 | 3 | 2 | 1 | -12 | 19 | -6
CC1(C)O[C@@H]2C[C@H]3[C@@H]4C[C@H](F)C5=CC(=O)C=C[C@]5(C)[C@@]4(F)[C@@H](O)C[C@]3(C)[C@]2(C(=O)CO)O1 | 2 | 2 | 1 | 6 | 5 | -15
CCOC(=O)CCc1c(C)c2ccc(OC3CCCCC3=O)cc2oc1=O (configuration not stated) | -6 | -1 | 2 | 13 | -8 | 34*
CC(C)[C@@H]1CC[C@@H](C)C[C@H]1O | 0 | 1 | 1 | 2 | -1 | -4
Cc1ccc(NS(=O)(=O)c2ccc(C(=O)N3CC(C)OC(C)C3)cc2)cc1 (configuration not stated) | -9 | 31* | 24 | 10 | 7 | 2
COc1ccc(N2C(=O)CSC2c2cccc(OC)c2OC)cc1 (configuration not stated) | -13 | -7 | 1 | 4 | -10 | 16
